Here are results for one compound from publication PMC11439047 (Nature Communications, 2024).

Substitutions are numbered along the chain they refer to.

The target of test [1] is T1, P2X1 receptor K140A (Homo sapiens, UniProt P51575, K140A).
T1 sequence (P51575 1-399 K140A): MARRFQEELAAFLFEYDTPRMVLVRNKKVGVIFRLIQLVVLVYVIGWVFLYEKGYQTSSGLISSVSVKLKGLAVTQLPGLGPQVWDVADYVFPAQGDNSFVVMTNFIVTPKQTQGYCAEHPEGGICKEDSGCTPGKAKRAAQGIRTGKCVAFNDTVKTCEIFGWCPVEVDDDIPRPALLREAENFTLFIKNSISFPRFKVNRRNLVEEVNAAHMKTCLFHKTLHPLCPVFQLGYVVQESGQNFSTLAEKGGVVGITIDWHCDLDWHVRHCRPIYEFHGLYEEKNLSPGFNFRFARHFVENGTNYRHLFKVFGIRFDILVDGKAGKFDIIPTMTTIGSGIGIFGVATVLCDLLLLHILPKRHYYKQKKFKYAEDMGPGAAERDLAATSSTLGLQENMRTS
Put plainly: Saturation radioligand binding with [3H]-α,β-methylene ATP. The procedure, abridged: (§1)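 Whole HEK293 Flp-In T-REx cells stably expressing receptor, tetracycline-induced (150 ng/ml, 2 days), 15,000 cells/well, washed in HEPES binding buffer pH 7.4 with Ca2+/Mg2+. Increasing [3H]-α,β-methylene ATP added, 3 h room temperature with gentle agitation; non-specific binding with 10 μM ATP. Ice-cold 0.9% NaCl washes, scintillation counting (CCPM). Specific binding fitted one-site; values above 300 nM termed not defined.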

The target of test [2] is T2, P2X1 receptor E282A (Homo sapiens, UniProt P51575, E282A).
T2 sequence (P51575 1-399 E282A): T1 sequence (P51575 1-399 K140A) with A140K, E282A
The test is described as above. The method in brief: as §1

Test [3] concerns the target T3, P2X1 receptor F188L (Homo sapiens, UniProt P51575, F188L).
T3 sequence (P51575 1-399 F188L): T1 sequence (P51575 1-399 K140A) with A140K, F188L
The description is as above. The procedure, abridged: as §1

Test [4] deals with T4, P2X1 receptor R139P (Homo sapiens, UniProt P51575, R139P).
T4 sequence (P51575 1-399 R139P): T1 sequence (P51575 1-399 K140A) with R139P, A140K
The test is described as above. The procedure, abridged:
as §1

In test [5] the target is T5, P2X1 receptor K136A (Homo sapiens, UniProt P51575, K136A).
T5 sequence (P51575 1-399 K136A): T1 sequence (P51575 1-399 K140A) with K136A, A140K
The description is as above. The procedure, abridged:
as §1

Test [6] addresses T6, P2X1 receptor M214A (Homo sapiens, UniProt P51575, M214A).
T6 sequence (P51575 1-399 M214A): T1 sequence (P51575 1-399 K140A) with A140K, M214A
The experiment in a line: Calcium ion influx assay. The format is cell-based.

Consider `Nc1ncnc2c1ncn2[C@@H]1O[C@H](COP(=O)(O)CP(=O)(O)OP(=O)(O)O)[C@@H](O)[C@H]1O` [α,β-methylene ATP], for which the “binding affinity compared to WT-P2X1” value in test [1] is listed as “comparable to that of WT-P2X1”; in test [2], “similar”; in test [3] it was “similar”; in test [4], “reduced”; in test [5] it was “similar”. For the same compound, the “fold decrease in potency compared to WT-P2X1” value in test [6] is listed as 7 fold. In test [6] (maximal α,β-methylene ATP), the “desensitisation rate compared to WT-P2X1” value is reported as “significantly slowed the desensitisation rate”.
